Drawing on ChEMBL document CHEMBL3734694, “Design, synthesis, and anticancer evaluation of long-chain alkoxylated mono-carbonyl analogues of curcumin” (Eur J Med Chem, 2015), this text covers inhibition and IC50 for 27 molecules.

Test [1] can be described thus: Cytotoxicity against human SW620 cells assessed as inhibition of cell proliferation at 10 uM incubated for 72 hrs by MTS assay. The conditions noted are these: SW-620, 72 h. The format is functional. In a few lines: (§1)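 Single-concentration MTS screen at 10 μM. Cells in RPMI-1640 with 10% FBS, seeded at 4000 cells/well in triplicate, attached overnight, then exposed for 72 h at 37°C, 5% CO2. MTS for 4 h; absorbance 490 nm. Reported as % inhibition.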
(Tetrazolium dyes change colour on reduction, which living cells bring about.)

A short description of test [2]: Cytotoxicity against human SGC7901 cells assessed as inhibition of cell proliferation incubated for 72 hrs by MTS assay. It is filed as functional, cell-based. The conditions noted are these: SGC-7901, 72 h. In a few lines:
(§2)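 Cells in RPMI-1640 with 10% heat-inactivated FBS at 37°C, 5% CO2. Seeded at 4000 cells/well in triplicate and attached overnight. Exposed to various concentrations for 72 h. MTS added for a further 4 h; absorbance at 490 nm. IC50 = concentration for 50% growth inhibition, as mean ± SEM of three independent tests.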

Test [3] can be described thus: Cytotoxicity against human MGC803 cells assessed as inhibition of cell proliferation at 10 uM incubated for 72 hrs by MTS assay. The conditions noted are these: MGC-803, 72 h. The format is functional. In a few lines: as §1
Test [4] in a line: Cytotoxicity against human SW620 cells assessed as inhibition of cell proliferation incubated for 72 hrs by MTS assay. The conditions noted are these: SW-620, 72 h. It is filed as functional, cell-based. In a few lines: as §2
Test [5] is described as follows: Cytotoxicity against human SGC7901 cells assessed as inhibition of cell proliferation at 10 uM incubated for 72 hrs by MTS assay. The format is functional. The conditions noted are these: SGC-7901, 72 h. In a few lines: as §1
Test [6] in a line: Cytotoxicity against human MGC803 cells assessed as inhibition of cell proliferation incubated for 72 hrs by MTS assay. The format is functional, cell-based. The note with it: MGC-803, 72 h. In a few lines:
as §2

Test [7] has as its system CT26. Kind of test: Cytotoxicity against mouse CT26 cells assessed as inhibition of cell proliferation incubated for 72 hrs by MTS assay. It is filed as functional, cell-based. The note with it: CT26, 72 h. Put shortly:
as §2

Test [8] can be described thus: Cytotoxicity against human GES-1 cells assessed as inhibition of cell proliferation incubated for 72 hrs by MTS assay. The format is functional, cell-based. The conditions noted are these: GES1, 72 h. In a few lines: as §2
Test [9] deals with CT26. Kind of test: Cytotoxicity against mouse CT26 cells at 10 uM assessed as inhibition of cell proliferation incubated for 72 hrs by MTS assay. It is filed as functional. The note with it: CT26, 72 h. Put shortly:
as §1

As usually defined, the inhibition is the relative decrease from the control value, in per cent. In general, IC50 refers to the point on the concentration scale where inhibition reaches its midpoint. As for `COc1cc(/C=C2\CCC/C(=C\c3ccc(OCCCN4CCOCC4)c(OC)c3)C2=O)ccc1OCCCBr`, the inhibition at 10 µM was found to be 72.7% in test [1], 51.2% in test [3], 61.9% in [5] and 65.2% in the test with CT26 [9]. For the same molecule, the half-inhibitory concentration (IC50) in test [2] was 11 µM; in [4] it was 5.64 µM; in [6], 10.2 µM; with CT26 [7], 10.5 µM; in test [8], 10 µM.

Take `O=C1/C(=C/c2ccc(OCCBr)cc2)CCC/C1=C\c1ccc(OCCBr)cc1`: the inhibition at 10 µM in [1] is 0.12%; in [3], 0.05%; in [5], 10.8%; in the test on CT26 [9], 58.3%.

As for `COc1cc(/C=C2\CC/C(=C\c3ccc(OCCCn4ccnc4)c(OC)c3)C2=O)ccc1OCCCBr`, the inhibition at 10 µM was 65.7% in test [1], 7.1% in test [3], 14% in [5] and 87.1% in the test on CT26 [9].

With `COc1ccccc1/C=C1\CCC/C(=C\c2ccc(OCCCN3CCOCC3)c(OC)c2)C1=O`, the inhibition at 10 µM in test [1] is 22.9%; in [3], 2.3%; in [5], -0.33%; in the test with CT26 [9] it was 31.6%.

On to `COc1cc(/C=C/C(=O)/C=C/c2ccccc2Cl)ccc1OCCCN1CCOCC1`, for which the inhibition at 10 µM in [1] stood at 81.6%; in test [3], 38.5%; in test [5] it was 75.3%; in the test on CT26 [9] it was 87.2%.

As for `COc1cc(/C=C2\CCC/C(=C\c3cccc(OC)c3OC)C2=O)ccc1OCCCN1CCOCC1`, the inhibition at 10 µM is 22.5% in [1], -9.26% in test [3], -6.53% in test [5] and 57.2% in the test with CT26 [9].

On to `COc1cc(/C=C2\CC/C(=C\c3ccc(OCCCN4CCCCC4)c(OC)c3)C2=O)ccc1OCCCBr`, for which the inhibition at 10 µM in [1] worked out at 84.5%; in test [3], 91.4%; in test [5] it was 89%; in the test on CT26 [9] it was 90.2%. Besides, the IC50 in test [2] came to 5.08 µM; in test [4], 4.47 µM; in [6] it was 7.31 µM; with CT26 [7], 3.86 µM; in [8], 7.03 µM.

For the molecule `COc1ccc(/C=C/C(=O)/C=C/c2ccc(OCCCN3CCOCC3)c(OC)c2)c(F)c1`, the inhibition at 10 µM in [1] was 79.3%; in test [3], 3.64%; in [5], 51.6%; in the test on CT26 [9] it was 67.6%.

Regarding `COc1cc(/C=C2\CCC/C(=C\c3ccc(OCCCN4CCN(C)CC4)c(OC)c3)C2=O)ccc1OCCCBr`, the inhibition at 10 µM was 48.1% in [1], -7.15% in test [3], 15.7% in test [5] and 37.3% in the test with CT26 [9].

Regarding `CCN(CC)CCCOc1ccc(/C=C2\CCC/C(=C\c3ccc(OCCCBr)c(OC)c3)C2=O)cc1OC`, the inhibition at 10 µM in [1] came to 85.3%; in [3] it was 87%; in test [5], 86.4%; in the test on CT26 [9], 92.3%. Besides, the 50% inhibitory concentration (IC50) came out at 11.9 µM in test [2]; 4.65 µM in test [4]; 15.5 µM in [6]; 12.8 µM in the test on CT26 [7]; 14.1 µM in test [8].

`COc1cc(/C=C/C(=O)/C=C/c2c(C)cc(C)cc2C)ccc1OCCCN1CCOCC1`: the inhibition at 10 µM in test [1] worked out at 83.6%; in test [3], 80.7%; in [5], 78.1%; in the test on CT26 [9] it was 89.6%. Further, the IC50 in test [2] was 7.67 µM; in [4], 3.38 µM; in [6] it was 8.46 µM; with CT26 [7] it was 7.01 µM; in [8], 8.06 µM.

On to `COc1ccc(/C=C/C(=O)/C=C/c2ccc(OCCCN3CCOCC3)c(OC)c2)cc1OC`, for which the inhibition at 10 µM in [1] is 84.8%; in [3], 53.8%; in test [5] it was 66.1%; in the test on CT26 [9] it was 79.7%. Besides, the half-inhibitory concentration (IC50) turned out to be 5.99 µM in [2]; 2.8 µM in test [4]; 7.14 µM in [6]; 3.13 µM in the test on CT26 [7]; 7.81 µM in [8].

With `O=C1/C(=C/c2ccc(OCCBr)cc2)CC/C1=C\c1ccc(OCCBr)cc1`, the inhibition at 10 µM in test [1] stood at 78.5%; in test [3], 52%; in test [5], 76%; with CT26 [9] it was 88.1%.

For `COc1cc(/C=C2\CCC/C(=C\c3ccc(OCCBr)c(OC)c3)C2=O)ccc1OCCBr`, the inhibition at 10 µM is 66.3% in [1], 58.4% in [3], 69.2% in [5] and 77.3% in the test with CT26 [9]. For the same molecule, the IC50 in test [2] was determined as 6.26 µM; in test [4], 6.26 µM; in test [6], 7.72 µM; with CT26 [7], 9.85 µM; in test [8], 3.56 µM.

Regarding `COc1cc(/C=C/C(=O)CC(=O)/C=C/c2ccc(O)c(OC)c2)ccc1O` [CURCUMIN], the IC50 in [2] was 24.4 µM; in [4] it was 12.5 µM; in test [6], 31.4 µM; in the test on CT26 [7], 7.7 µM; in test [8] it was 27.9 µM.

Take `CCCN(CCC)CCCOc1ccc(/C=C2\CCC/C(=C\c3ccc(OCCCN(CCC)CCC)c(OC)c3)C2=O)cc1OC`: the inhibition at 10 µM was 10.3% in [1], -18.4% in test [3], 2.83% in [5] and 8.04% in the test on CT26 [9].

As for `COc1cc(/C=C/C(=O)/C=C/c2ccc(OCCCN3CCOCC3)c(OC)c2)ccc1OCCCN1CCOCC1`, the inhibition at 10 µM in test [1] came out at 84%; in [3] it was 44.5%; in test [5], 67.5%; in the test with CT26 [9] it was 89.7%.

For `COc1ccccc1/C=C/C(=O)/C=C/c1ccc(OCCBr)c(OC)c1`, the inhibition at 10 µM was 83.7% in [1], 76.2% in test [3], 78.7% in test [5] and 70.5% in the test on CT26 [9]. Further, the half-inhibitory concentration (IC50) in [2] was determined as 4.52 µM; in [4], 4.43 µM; in test [6] it was 5.52 µM; with CT26 [7], 4.51 µM; in test [8], 4.04 µM.

Consider `COc1cc(/C=C2\CC/C(=C\c3ccccc3C(F)(F)F)C2=O)ccc1OCCCN1CCOCC1`, for which the inhibition at 10 µM in test [1] was found to be 34.9%; in test [3], 4.98%; in [5] it was 29.7%; with CT26 [9], 4.71%.

Turning to `COc1cc(/C=C/C(=O)/C=C/c2ccccc2C(F)(F)F)ccc1OCCCN1CCOCC1`, the inhibition at 10 µM in [1] is -3.21%; in [3], -2.85%; in [5], 3.22%; in the test with CT26 [9] it was -24%.

`COc1cc(/C=C2\CCC/C(=C\c3ccc(OCCCN4CCCCC4)c(OC)c3)C2=O)ccc1OCCCBr`: the inhibition at 10 µM in test [1] was found to be 50%; in [3], 26.9%; in [5] it was 24.4%; in the test on CT26 [9] it was 61.2%.

With `COc1cc(/C=C2\CCC/C(=C\c3ccc(OCCCN4CCOCC4)c(OC)c3)C2=O)ccc1OCCCN1CCOCC1`, the inhibition at 10 µM in test [1] stood at 85.7%; in test [3], 78.1%; in test [5], 81.8%; with CT26 [9], 93.3%. Moreover, the IC50 was found to be 4.96 µM in [2]; 1.98 µM in test [4]; 2.06 µM in test [6]; 2.69 µM in the test with CT26 [7]; 3.02 µM in test [8].

Consider `COc1cc(/C=C2\CCC/C(=C\c3ccc(OCCCN4CCN(C)CC4)c(OC)c3)C2=O)ccc1OCCCN1CCN(C)CC1`, for which the inhibition at 10 µM came out at 86.7% in test [1], 77.5% in test [3], 84.8% in test [5] and 109% in the test with CT26 [9]. The IC50 in [2] was determined as 1.88 µM; in test [4], 1.04 µM; in [6], 1.94 µM; in the test with CT26 [7], 2.01 µM; in [8] it was 3.27 µM.

With `COc1cc(/C=C2\CCC/C(=C\c3ccc(OCCCBr)c(OC)c3)C2=O)ccc1OCCCBr`, the inhibition at 10 µM was 61.2% in test [1], -8.68% in test [3], 18.9% in test [5] and 49.8% in the test on CT26 [9].

Regarding `COc1cc(/C=C2\CC/C(=C\c3ccc(OCCCBr)c(OC)c3)C2=O)ccc1OCCCBr`, the inhibition at 10 µM in [1] stood at 27.4%; in [3], 5.56%; in test [5], 6.48%; in the test on CT26 [9] it was 71%.

Turning to `COc1cc(OC)c(/C=C/C(=O)/C=C/c2ccc(OCCCN3CCOCC3)c(OC)c2)c(OC)c1`, the inhibition at 10 µM in test [1] is 33.9%; in [3], 5.96%; in test [5], 9.22%; in the test on CT26 [9], 65.8%.

On to `COc1cc(/C=C2\CC/C(=C\c3ccc(OCCBr)c(OC)c3)C2=O)ccc1OCCBr`, for which the inhibition at 10 µM in [1] was 38.5%; in [3], 8.38%; in test [5], 20.4%; in the test on CT26 [9], 58.6%.
